High-throughput results as filed in PubChem BioAssay.
This is a sample that favours compounds with a hit; in the whole collection about 2.3% have one here.
core dimer inh = HCV core protein dimerization inhibition | actives 0.33% (n = 300,000) | inhibition, % at 5 µM | TR-FRET GST/Flag-core106 dimerization, 1536-well;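 active = inhibition above the mean of all tested compounds plus 3 SD, set per screening campaign, cut at about 45% in these data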
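test system = GST/Flag-tagged HCV core106 proteins | probe or stimulus = Eu donor and XL665 acceptor anti-tag antibodies | times = compound-protein-antibody incubation 4 h at 22.5 °C | signal = TR-FRET, excitation 340 nm, emission 617 and 671 nm | measure = percent inhibition of core106 dimerization signal | controls = wells lacking GST-core106 and wells with excess unlabelled core106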
EBNA-1 inhibitor = blocks EBNA-1 binding to DNA; actives 0.34% (n = 300,000); AID 1950; inhibition, % at 14.8 µM; EBNA-1 DNA binding, fluorescence polarization; in the data active = inhibition above about 28%
HCV NS3 hel inh = inhibitors of Hepatitis C virus NS3 helicase; NS3 helicase DNA unwinding, Cy5 molecular beacon fluorescence; actives 0.56% (n = 290,000); AID 1800; inhibition, % at 10.9 µM;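 active = inhibition above the mean of all tested compounds plus 3 SD, set per campaign, cut at about 35% in these data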
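System: NS3 helicase fragment of HCV / Schedule: 1 h at 25 °C / Control set: DMSO alone as 0% and 110 µM thioflavine S as 100% / Reagent: Cy5/quencher beacon DNA duplex and ATP to start / Technique: Cy5 fluorescence / Replication: singlicate / Evaluation: % inhibition of end-to-start signal ratio versus controls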
ZTA DNA inh = ZTA (EBV) inhibition in EBNA-1 counter-screen | P03206 | ZTA-DNA binding, fluorescence polarization | actives 0.15% (n = 320,000) | inhibition, % at 11 µM; in the data active = inhibition above about 33%
Target sequence (P03206 whole entry, looked up): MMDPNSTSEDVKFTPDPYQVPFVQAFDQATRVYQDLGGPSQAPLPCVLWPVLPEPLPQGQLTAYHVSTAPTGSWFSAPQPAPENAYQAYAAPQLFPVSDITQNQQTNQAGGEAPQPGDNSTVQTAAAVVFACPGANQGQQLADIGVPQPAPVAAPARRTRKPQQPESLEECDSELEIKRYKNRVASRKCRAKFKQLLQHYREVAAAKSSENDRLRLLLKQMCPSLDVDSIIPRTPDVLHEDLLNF
EBV gp42 block = inhibitors of Epstein-Barr virus glycoprotein 42; Fluorescence polarization binding assay, mP read-out; inhibition, % (tested at 21.74 µM); actives 0.42% (n = 220,000); in the data active = inhibition above about 50%
Target sequence (Q1HVG2 whole entry, looked up): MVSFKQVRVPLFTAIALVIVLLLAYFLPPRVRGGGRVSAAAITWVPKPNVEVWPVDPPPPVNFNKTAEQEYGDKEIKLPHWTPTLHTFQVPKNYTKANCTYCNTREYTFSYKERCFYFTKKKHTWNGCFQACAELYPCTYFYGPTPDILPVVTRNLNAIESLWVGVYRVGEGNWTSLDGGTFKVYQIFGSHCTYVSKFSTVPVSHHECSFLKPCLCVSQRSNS
GPR7 antagonist = antagonists of human GPR7 (neuropeptides B/W receptor 1). inhibition, % at 4.4 µM. GPR7-expressing cells, fluorescence antagonist assay. P48145. actives 1.1% (n = 290,000); in the data active = inhibition above about 16%, passing the limit was not always enough;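 note: cells stimulated with the agonist NPW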
GPR7 antag conf = confirmation of human GPR7 antagonists | shares compounds with GPR7 antagonist | actives 52% (n = 2,400) | AID 1952 | GPR7-expressing cells, calcium fluorescence antagonist mode | inhibition, % at 4.4 µM; in the data active = inhibition above about 24%;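 note: stimulated with the GPR7 agonist NPW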
MCHR1 antagonist = counter-screen for GPR7 antagonists: antagonists of human MCHR1. shares compounds with GPR7 antagonist. MCHR1-expressing cells, fluorescence antagonist assay. inhibition, % at 4.4 µM. actives 62% (n = 2,400). AID 2148; in the data active = inhibition above about 22%
Hits are given with their value.

How did COc1cccc(-c2cc(C(=O)N/N=C/c3ccco3)c3ccccc3n2)c1 do in these assays?
core dimer inh: inactive; EBNA-1 inhibitor: inactive; HCV NS3 hel inh: inactive; ZTA DNA inh: inactive; GPR7 antagonist: inactive

Results for CC(=O)c1ccc(N2CCN(C(=O)Cc3ccccc3)CC2)c(F)c1 ?
core dimer inh: inactive; EBNA-1 inhibitor: inactive; HCV NS3 hel inh: inactive; ZTA DNA inh: inactive; GPR7 antagonist: 44.7; GPR7 antag conf: inactive; MCHR1 antagonist: inactive

What do the screens show for `O=C(O)c1c(C(=O)O)c(-c2ccc(Br)cc2)n2c1CSC2`?
core dimer inh: inactive; EBNA-1 inhibitor: inactive; HCV NS3 hel inh: inactive; ZTA DNA inh: inactive; GPR7 antagonist: inactive

What do the screens show for `CC(C)(C)NC(=O)c1oc2ccccc2c1COc1ccccc1`?
core dimer inh: inactive; EBNA-1 inhibitor: inactive; HCV NS3 hel inh: inactive; ZTA DNA inh: inactive; EBV gp42 block: inactive; GPR7 antagonist: 26.4; GPR7 antag conf: inactive; MCHR1 antagonist: 34.6

What do the screens show for `O=C(NNC(=O)c1ccccc1Br)c1ccc(SCC2CCCO2)c([N+](=O)[O-])c1` (centres undefined)?
core dimer inh: inactive; EBNA-1 inhibitor: inactive; HCV NS3 hel inh: inactive; ZTA DNA inh: inactive; EBV gp42 block: inactive; GPR7 antagonist: inactive

How did CCn1cc(S(=O)(=O)c2ccc(C)cc2)c(=O)c2cc(OC)ccc21 do in these assays?
core dimer inh: inactive; EBNA-1 inhibitor: inactive; HCV NS3 hel inh: inactive; ZTA DNA inh: inactive; GPR7 antagonist: inactive

How did CN(CC(=O)Nc1ccc(Cl)c(S(=O)(=O)N2CCOCC2)c1)C(=O)c1ccc(C#N)cc1 do in these assays?
ZTA DNA inh: inactive

What do the screens show for `O=C(Nc1ccc(S(=O)(=O)N2CCCCC2)cc1)c1ccc(CN2CCc3ccccc3C2)cc1`?
core dimer inh: inactive; EBNA-1 inhibitor: inactive; HCV NS3 hel inh: inactive; ZTA DNA inh: inactive; EBV gp42 block: inactive; GPR7 antagonist: 25.2; GPR7 antag conf: 48.8; MCHR1 antagonist: 56.9

What do the screens show for `CC(=O)Nc1ccc(NC(=O)COC(=O)C2c3ccccc3Oc3ccccc32)cc1`?
HCV NS3 hel inh: inactive; EBV gp42 block: inactive; GPR7 antagonist: 23; GPR7 antag conf: inactive; MCHR1 antagonist: inactive

How did c1ccc(COc2ccc(Nc3ncnc4nc[nH]c34)cc2)cc1 do in these assays?
core dimer inh: inactive; EBNA-1 inhibitor: inactive; HCV NS3 hel inh: inactive; ZTA DNA inh: inactive; EBV gp42 block: inactive; GPR7 antagonist: 34; GPR7 antag conf: inactive; MCHR1 antagonist: 23

What do the screens show for `CC(CC(=O)N1CCN(c2cccc(Cl)c2)CC1)S(=O)(=O)c1ccc2c(c1)NC(=O)CO2` (centres undefined)?
core dimer inh: inactive; EBNA-1 inhibitor: inactive; HCV NS3 hel inh: inactive; ZTA DNA inh: inactive; GPR7 antagonist: 28; GPR7 antag conf: 37; MCHR1 antagonist: 77

What do the screens show for `CCc1cc2c(=O)n(-c3ccccc3)c(=S)[nH]c2s1`?
core dimer inh: inactive; EBNA-1 inhibitor: inactive; HCV NS3 hel inh: inactive; ZTA DNA inh: inactive; EBV gp42 block: inactive; GPR7 antagonist: inactive

How did COc1cc(NC(=O)COC(=O)/C=C/c2ccc(OC)c(OC)c2)cc(OC)c1 do in these assays?
core dimer inh: inactive; EBNA-1 inhibitor: inactive; HCV NS3 hel inh: inactive; ZTA DNA inh: inactive; EBV gp42 block: inactive; GPR7 antagonist: inactive

How did CSc1cccc(CN(C)C(=O)C2CCC(=O)N(CCCN3CCCC3=O)C2)c1 (centres undefined) do in these assays?
core dimer inh: inactive; EBNA-1 inhibitor: inactive; HCV NS3 hel inh: inactive; ZTA DNA inh: inactive; GPR7 antagonist: inactive

What do the screens show for `CC1(C)CC(C(CCN(Cc2ccccc2)C(=O)c2ccco2)c2ccc(F)cc2)CCO1` (centres undefined)?
core dimer inh: inactive; EBNA-1 inhibitor: inactive; HCV NS3 hel inh: inactive; ZTA DNA inh: inactive; EBV gp42 block: inactive; GPR7 antagonist: 31.1; GPR7 antag conf: 37.2; MCHR1 antagonist: 60.5
